Assay results taken from ChEMBL document CHEMBL3526089, “Selective mechanism-based inactivation of CYP3A4 by CYP3cide (PF-04981517) and its utility as an in vitro tool for delineating the relative roles of CYP3A4 versus CYP3A5 in the metabolism of drugs” (Drug Metab Dispos, 2012).

Tests used:
Cytochrome P450 3A5 [1] = molecular target: T1, Cytochrome P450 3A5 (Homo sapiens, UniProt P20815); experiment: (§1) Drug metabolism assessed as human recombinant CYP3A5 in presence of human P450 oxidoreductase and b5-mediated 1-((3S)-1-(1-methyl-3-(1-methyl-5-p-tolyl-1H-pyrazol-4-yl)-1H-pyrazolo[3,4-d]pyrimidin-4-yl)pyrrolidin-3-yl)-2,3,4,5-tetrahydropyridinium formation at 10 uM by HPLC-MS analysis in presence of NADPH; assay type: ADME; settings: recombinant enzyme
How it was run: (§2)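 Recombinant CYP3A4 or CYP3A5 (50 pmol/ml final) added, without preincubation, to 10 µM CYP3cide with NADPH (final 1 mM) in 100 mM phosphate pH 7.4. Trapping incubations also held 200 µM KCN or 5 mM GSH (final). Incubated 1 h at 37°C, quenched with acetonitrile, dried, reconstituted. Metabolites analysed by LC/Orbitrap ESI-MS.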
Target sequence in this assay (P20815 whole entry): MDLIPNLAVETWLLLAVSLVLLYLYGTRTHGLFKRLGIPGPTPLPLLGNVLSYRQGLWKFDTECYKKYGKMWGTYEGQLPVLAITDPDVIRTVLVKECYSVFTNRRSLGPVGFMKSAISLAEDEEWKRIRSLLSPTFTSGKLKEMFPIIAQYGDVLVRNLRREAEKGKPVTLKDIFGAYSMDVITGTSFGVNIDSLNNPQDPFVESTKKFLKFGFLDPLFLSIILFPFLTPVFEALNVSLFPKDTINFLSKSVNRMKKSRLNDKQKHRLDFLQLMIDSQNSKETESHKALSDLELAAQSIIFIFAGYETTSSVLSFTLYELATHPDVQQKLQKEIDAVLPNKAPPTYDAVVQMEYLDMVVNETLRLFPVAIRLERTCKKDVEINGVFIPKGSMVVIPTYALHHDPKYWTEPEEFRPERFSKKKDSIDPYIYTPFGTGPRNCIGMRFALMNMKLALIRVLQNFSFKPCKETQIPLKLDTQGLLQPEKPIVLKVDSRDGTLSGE

CYP3A4 [2] = molecular target: T2, CYP3A4 (Homo sapiens, UniProt P08684); experiment: Irreversible inhibition of human recombinant CYP3A4 harboring human P450 oxidoreductase and b5 assessed as residual midazolam 1'-hydroxylase activity in presence of NADPH relative to control; assay type: ADME; settings: recombinant CYP3A4 with human P450 oxidoreductase and b5, probe midazolam (1'-hydroxylation)
T2 sequence (P08684 whole entry): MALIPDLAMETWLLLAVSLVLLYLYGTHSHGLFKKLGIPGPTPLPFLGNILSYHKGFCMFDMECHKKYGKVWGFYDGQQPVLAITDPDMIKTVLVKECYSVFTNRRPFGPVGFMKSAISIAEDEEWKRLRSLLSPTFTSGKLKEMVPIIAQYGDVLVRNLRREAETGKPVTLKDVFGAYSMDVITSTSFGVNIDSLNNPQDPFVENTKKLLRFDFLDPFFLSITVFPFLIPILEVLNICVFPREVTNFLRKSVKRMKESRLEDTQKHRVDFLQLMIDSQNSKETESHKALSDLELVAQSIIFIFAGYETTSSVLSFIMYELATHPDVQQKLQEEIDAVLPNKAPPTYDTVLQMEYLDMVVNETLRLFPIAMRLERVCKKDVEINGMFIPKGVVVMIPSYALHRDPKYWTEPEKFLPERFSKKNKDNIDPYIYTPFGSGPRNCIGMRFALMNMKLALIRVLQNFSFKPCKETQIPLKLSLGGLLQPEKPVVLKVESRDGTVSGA

CYP3A = CYP3A (Homo sapiens, UniProt P08684+P20815+P24462+Q9HB55); experiment: Reversible inhibition of human CYP3A testosterone 6beta-hydroxylase activity; assay type: ADME; settings: probe testosterone (6beta-hydroxylation)
How it was run: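 Reversible IC50 with pooled HLM or recombinant CYP3A7 (with POR and b5), protein 0.010–0.10 mg/ml depending on isoform. Probe substrate at its experimentally derived KM. Metabolite formation measured by LC/MS/MS. IC50 determinations run in duplicate.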

CYP3A5*3/*3 = experiment: Time dependent inhibition of CYP3A5*3/*3 in human liver microsomes assessed as midazolam 1'-hydroxylase activity at 0.56 uM after 10 mins by dilution method; assay type: ADME; settings: human liver microsomes (CYP3A5*3/*3 genotype), probe midazolam (1'-hydroxylation)
How it was run: (§3)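 Genotyped individual HLMs (0.1 mg/ml) preincubated at 37°C with CYP3cide (0–1.3 μM; 10 min in the two-donor study, 5 min in the 30-donor study), with or without 1.3 mM NADPH (N=3). Mixture diluted 20-fold into 23 μM midazolam for 6 min. 1'-OH-midazolam measured. Readout: % of vehicle/no-NADPH control activity.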

Cytochrome P450 3A5 [3] = molecular target: T1, Cytochrome P450 3A5; experiment: Reversible inhibition of midazolam 1'-hydroxylase activity of human recombinant CYP3A5 harboring human P450 oxidoreductase and b5; assay type: ADME
How it was run: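 Recombinant CYP3A5 expressed in baculovirus, with P450 oxidoreductase and cytochrome b5 (P450:POR:b5 1:13:7). Enzyme at 0.010 mg/ml for midazolam 1'-hydroxylase and 0.020 mg/ml for testosterone 6β-hydroxylase. Each substrate at its experimentally derived KM. IC50 determined in duplicate.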
Target sequence in this assay (P20815 whole entry): as the sequence (P20815 whole entry) above

Cytochrome P450 3A5 [4] = molecular target: T1, Cytochrome P450 3A5; experiment: Drug metabolism assessed as human recombinant CYP3A5 in presence of human P450 oxidoreductase and b5-mediated 1-((3S)-1-(1-methyl-3-(1-methyl-5-p-tolyl-1H-pyrazol-4-yl)-1H-pyrazolo[3,4-d]pyrimidin-4-yl)pyrrolidin-3-yl)-2,3,4,5-tetrahydropyridinium formation at 10 uM by HPLC-MS analysis in presence of KCN and NADPH; settings: recombinant enzyme
Target sequence in this assay (P20815 whole entry, looked up): as the sequence (P20815 whole entry) above

CYP3A4 [5] = molecular target: T2, CYP3A4; experiment: Time dependent inhibition of midazolam 1'-hydroxylase activity of human recombinant CYP3A4 harboring human P450 oxidoreductase and b5 assessed as decrease in enzyme activity at 0.050 uM preincubated for 30 mins by IC25-shift assay; assay type: ADME; settings: recombinant CYP3A4 with human P450 oxidoreductase and b5, probe midazolam (1'-hydroxylation)
How it was run: (§4)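 IC25-shift assay. Pooled HLMs or recombinant CYP3A4/3A5/3A7 were preincubated 30 min at 37°C with CYP3cide, with or without NADPH (1.3 mM) (N=2). Mixture diluted 10-fold into probe substrate (~KM) at 37°C. Metabolites analysed by LC/MS/MS. Readout: % decrease in activity vs control.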

Cytochrome P450 3A5 [6] = molecular target: T1, Cytochrome P450 3A5; experiment: as §1, with “presence of KCN and NADPH” for “presence of NADPH”; assay type: ADME; settings: recombinant enzyme; how it was run: as §2
Target sequence in this assay (P20815 whole entry): as above

CYP3A4 [7] = molecular target: T2, CYP3A4; experiment: Time dependent inhibition of testosterone 6beta-hydroxylase activity of human recombinant CYP3A4 in presence of human P450 oxidoreductase and b5 assessed as decrease in enzyme activity at 0.050 uM preincubated for 30 mins by IC25-shift assay; assay type: ADME; settings: recombinant CYP3A4 with human P450 oxidoreductase and b5, probe testosterone (6beta-hydroxylation); how it was run: as §4
CYP2D6 = CYP2D6 (Homo sapiens, UniProt P10635); experiment: Time dependent inhibition of human CYP2D6 dextromethorphan O-demethylase activity assessed as decrease in enzyme activity at 100 uM preincubated for 30 mins by IC25-shift assay; assay type: ADME; settings: probe dextromethorphan (O-demethylation); how it was run: as §4
Sequence of CYP2D6 (P10635 whole entry): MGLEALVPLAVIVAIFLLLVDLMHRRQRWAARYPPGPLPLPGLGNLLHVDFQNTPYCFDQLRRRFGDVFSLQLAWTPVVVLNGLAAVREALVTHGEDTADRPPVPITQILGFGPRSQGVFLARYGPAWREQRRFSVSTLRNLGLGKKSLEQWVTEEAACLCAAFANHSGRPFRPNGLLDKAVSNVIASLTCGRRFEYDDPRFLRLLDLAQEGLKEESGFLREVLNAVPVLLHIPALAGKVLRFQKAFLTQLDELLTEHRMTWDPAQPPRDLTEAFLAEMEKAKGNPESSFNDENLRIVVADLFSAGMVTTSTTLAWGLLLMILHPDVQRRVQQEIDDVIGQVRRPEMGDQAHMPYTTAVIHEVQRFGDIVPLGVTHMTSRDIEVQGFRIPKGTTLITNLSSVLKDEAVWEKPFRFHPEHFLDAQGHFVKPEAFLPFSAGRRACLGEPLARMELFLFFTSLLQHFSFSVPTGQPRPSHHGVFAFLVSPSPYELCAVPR

CYP3A5 = CYP3A5 (Homo sapiens, UniProt P20815); experiment: Time dependent inhibition of testosterone 6beta-hydroxylase activity of human recombinant CYP3A5 in presence of human P450 oxidoreductase and b5 assessed as decrease in enzyme activity at 2 uM preincubated for 30 mins by IC25-shift assay; assay type: ADME; settings: recombinant CYP3A5 with human P450 oxidoreductase and b5, probe testosterone (6beta-hydroxylation); how it was run: as §4
Sequence of CYP3A5 (P20815 whole entry): as the sequence (P20815 whole entry) above

CYP2C19 = CYP2C19 (Homo sapiens, UniProt P33261); experiment: Time dependent inhibition of human CYP2C19 S-mephenytoin 4'-hydroxylase activity assessed as decrease in enzyme activity at 100 uM preincubated for 30 mins by IC25-shift assay; assay type: ADME; settings: probe S-mephenytoin (4'-hydroxylation); how it was run: as §4
Sequence of CYP2C19 (P33261 whole entry): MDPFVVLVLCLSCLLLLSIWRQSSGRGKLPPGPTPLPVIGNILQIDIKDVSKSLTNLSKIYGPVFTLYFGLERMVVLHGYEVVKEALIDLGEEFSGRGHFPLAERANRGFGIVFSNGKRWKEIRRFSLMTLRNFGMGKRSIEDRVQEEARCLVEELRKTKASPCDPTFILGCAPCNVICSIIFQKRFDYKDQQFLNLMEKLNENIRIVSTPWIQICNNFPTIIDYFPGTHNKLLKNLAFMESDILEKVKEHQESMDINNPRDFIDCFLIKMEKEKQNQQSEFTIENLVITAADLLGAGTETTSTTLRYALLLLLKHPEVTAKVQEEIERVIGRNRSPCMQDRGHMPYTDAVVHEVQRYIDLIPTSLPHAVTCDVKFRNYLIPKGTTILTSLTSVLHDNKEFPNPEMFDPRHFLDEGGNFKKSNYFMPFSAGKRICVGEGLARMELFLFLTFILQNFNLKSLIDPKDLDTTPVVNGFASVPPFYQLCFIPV

Cytochrome P450 2D6 = Cytochrome P450 2D6 (Homo sapiens, UniProt P10635); experiment: Reversible inhibition of human CYP2D6 dextromethorphan O-demethylase activity; assay type: ADME
Sequence of Cytochrome P450 2D6 (P10635 whole entry): as the sequence (P10635 whole entry) above

CYP3A5*1/*1 = experiment: Inhibition of CYP3A5*1/*1 in human liver microsomes assessed as midazolam 1'-hydroxylase activity at 0.56 uM after 10 mins; assay type: ADME; settings: liver microsomes (CYP3A5*1/*1 genotype), probe midazolam (1'-hydroxylation); how it was run: as §3
CYP3A5*1/*3 = experiment: Time dependent inhibition of CYP3A5*1/*3 in human liver microsomes assessed as midazolam 1'-hydroxylase activity at 0.56 uM after 10 mins by dilution method; assay type: ADME; settings: human liver microsomes (CYP3A5*1/*3 genotype), probe midazolam (1'-hydroxylation)
Cytochrome P450 3A4 = Cytochrome P450 3A4 (Homo sapiens, UniProt P08684); experiment: as §1, with “CYP3A4” for “CYP3A5”; assay type: ADME; settings: recombinant enzyme; how it was run: as §2
Sequence of Cytochrome P450 3A4 (P08684 whole entry): as the sequence (P08684 whole entry) above

CYP2C8 = CYP2C8 (Homo sapiens, UniProt P10632); experiment: Time dependent inhibition of human CYP2C8 paclitaxel 6alpha-hydroxylase activity assessed as decrease in enzyme activity at 100 uM preincubated for 30 mins by IC25-shift assay; assay type: ADME; settings: probe paclitaxel (6alpha-hydroxylation); how it was run: as §4
Sequence of CYP2C8 (P10632 whole entry): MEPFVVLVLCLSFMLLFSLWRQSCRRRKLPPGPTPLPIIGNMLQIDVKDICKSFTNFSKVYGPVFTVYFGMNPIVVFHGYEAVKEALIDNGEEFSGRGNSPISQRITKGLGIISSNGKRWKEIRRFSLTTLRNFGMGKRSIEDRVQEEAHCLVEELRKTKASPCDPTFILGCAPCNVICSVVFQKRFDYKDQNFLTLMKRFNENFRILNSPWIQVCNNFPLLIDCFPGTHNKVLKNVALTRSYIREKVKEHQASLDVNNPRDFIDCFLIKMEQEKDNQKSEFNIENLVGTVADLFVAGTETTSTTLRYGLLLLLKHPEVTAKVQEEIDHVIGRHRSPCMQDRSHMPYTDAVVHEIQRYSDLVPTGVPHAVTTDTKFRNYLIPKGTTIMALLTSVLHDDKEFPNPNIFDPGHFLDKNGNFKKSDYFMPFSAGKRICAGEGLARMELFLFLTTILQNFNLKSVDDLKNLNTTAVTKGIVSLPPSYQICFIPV

CYP3A7 = CYP3A7 (Homo sapiens, UniProt P24462); experiment: Time dependent inhibition of midazolam 1'-hydroxylase activity of human recombinant CYP3A7 harboring human P450 oxidoreductase and b5 assessed as decrease in enzyme activity at 100 uM preincubated for 30 mins by IC25-shift assay; assay type: ADME; settings: recombinant CYP3A7 with human P450 oxidoreductase and b5, probe midazolam (1'-hydroxylation); how it was run: as §4
Sequence of CYP3A7 (P24462 whole entry): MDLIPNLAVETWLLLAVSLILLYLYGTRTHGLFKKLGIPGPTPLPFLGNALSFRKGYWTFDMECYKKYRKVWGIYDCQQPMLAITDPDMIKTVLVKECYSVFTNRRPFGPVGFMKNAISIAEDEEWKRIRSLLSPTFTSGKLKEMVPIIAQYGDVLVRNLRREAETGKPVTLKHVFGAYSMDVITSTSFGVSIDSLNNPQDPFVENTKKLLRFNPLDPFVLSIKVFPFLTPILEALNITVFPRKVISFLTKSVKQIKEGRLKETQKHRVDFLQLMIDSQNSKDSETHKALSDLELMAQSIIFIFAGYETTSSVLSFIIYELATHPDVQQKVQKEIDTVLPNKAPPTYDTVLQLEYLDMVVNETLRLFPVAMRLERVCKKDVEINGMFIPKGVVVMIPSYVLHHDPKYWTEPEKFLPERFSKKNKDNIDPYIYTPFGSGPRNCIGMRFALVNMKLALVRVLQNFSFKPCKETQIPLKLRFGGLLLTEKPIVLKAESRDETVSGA

- Drug metabolism (Cytochrome P450 3A5 [1]): metabolite_detected
- activity (CYP3A4 [2]): 16%
- IC50 (CYP3A): 1.4 µM
- inhibition at 10 min, 0.56 µM (CYP3A5*3/*3): 0.4%
- IC50 (Cytochrome P450 3A5 [3]): 17 µM
- Drug metabolism (Cytochrome P450 3A5 [4]): metabolite_detected
- inhibition at 30 min, 0.05 µM (CYP3A4 [5]): 87%
- Drug metabolism (Cytochrome P450 3A5 [6]): metabolite_detected
- inhibition at 30 min, 0.05 µM (CYP3A4 [7]): 74%
- inhibition at 30 min, 100 µM (CYP2D6): 6%
- inhibition at 30 min, 2 µM (CYP3A5): 71%
- inhibition at 30 min, 100 µM (CYP2C19): 0.79%
- IC50 (Cytochrome P450 2D6): 71 µM
- inhibition at 10 min, 0.56 µM (CYP3A5*1/*1): 23%
- inhibition at 10 min, 0.56 µM (CYP3A5*1/*3): 0.4%
- Drug metabolism (Cytochrome P450 3A4): metabolite_detected
- inhibition at 30 min, 100 µM (CYP2C8): 13%
- inhibition at 30 min, 100 µM (CYP3A7): 15%
SMILES: Cc1ccc(-c2c(-c3nn(C)c4ncnc(N5CC[C@H](N6CCCCC6)C5)c34)cnn2C)cc1
